Calls of active or inactive are those of the source. No cut-off for these calls is given here.
Assays:
[1] = Fluorescence property of compound in EtOH assessed as emission wavelength by UV-visible spectrophotometric method; type: physicochemical
[2] = target: T1, Retinoic acid receptor RXR-alpha (Homo sapiens) (UniProt P19793); assay: Antagonist activity against human RXRalpha expressed in COS1 cells incubated for 18 hrs by SEAP reporter gene assay; type: cell-based; conditions: COS-1, filed as antagonist
T1 sequence (whole entry): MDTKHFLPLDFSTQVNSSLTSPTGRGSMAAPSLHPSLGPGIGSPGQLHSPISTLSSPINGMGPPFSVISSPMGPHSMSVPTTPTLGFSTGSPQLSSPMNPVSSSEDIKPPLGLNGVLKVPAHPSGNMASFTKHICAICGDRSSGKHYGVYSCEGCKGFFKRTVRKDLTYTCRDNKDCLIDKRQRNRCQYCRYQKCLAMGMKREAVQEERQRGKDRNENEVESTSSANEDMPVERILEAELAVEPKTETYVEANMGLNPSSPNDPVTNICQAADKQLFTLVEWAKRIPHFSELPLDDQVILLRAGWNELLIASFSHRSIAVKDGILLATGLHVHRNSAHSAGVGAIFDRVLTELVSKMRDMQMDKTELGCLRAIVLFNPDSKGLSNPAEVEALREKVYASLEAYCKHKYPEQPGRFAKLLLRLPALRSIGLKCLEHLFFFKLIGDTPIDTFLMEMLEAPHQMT

[3] = Fluorescence property of compound in MeOH assessed as emission wavelength by UV-visible spectrophotometric method; type: physicochemical
Procedure, shortened: (§1)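 Fluorescence excitation and emission spectra recorded on the compound at 1 μM in MeOH solution. Maxima of excitation and emission taken from these spectra.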

[4] = Fluorescence property of compound in EtOH assessed as excitation wavelength by UV-visible spectrophotometric method; type: physicochemical
[5] = Fluorescence property of compound in EtOH assessed as quantum yield by UV-visible spectrophotometric method; type: physicochemical
[6] = Fluorescence property of compound in MeOH assessed as quantum yield by UV-visible spectrophotometric method; type: physicochemical
[7] = Fluorescence property of compound in MeOH assessed as excitation wavelength by UV-visible spectrophotometric method; type: physicochemical; procedure, shortened: as §1
[8] = target: T2, Retinoic acid receptor RXR-alpha (Homo sapiens, UniProt P19793); assay: Binding affinity to human RXRalpha-LBD (224 to 462 residues) expressed in Escherichia coli BL21(DE3) incubated for 1 hr by fluorescence polarization assay
T2 sequence (P19793 whole entry): T1 sequence (whole entry)

[9] = target: T2, Retinoic acid receptor RXR-alpha; assay: Binding affinity to human RXRalpha-LBD (224 to 462 residues) expressed in Escherichia coli BL21(DE3) incubated for 2 hrs by fluorescence assay
[10] = Fluorescence property of compound in MeOH assessed as molar extinction coefficient by UV-visible spectrophotometric method; type: physicochemical
[11] = Fluorescence property of compound in EtOH assessed as molar extinction coefficient by UV-visible spectrophotometric method; type: physicochemical

Activity [1] [nm] | Activity [2] | Activity [3] [nm] | Activity [4] [nm] | Activity [5] | Activity [6] | Activity [7] [nm] | Kd [8] [µM] | Kd [9] [µM] | Activity [10] | Activity [11] | SMILES
509 | Active | 508 | 499 | 0.471 | 0.349 | 499 | 0.375 | 0.761 | 2.8 10^4L/mol | 2.8 10^4L/mol | CC1=CC(C)=[N+]2C1=C(c1ccc(C(=O)NCCOCCOc3cc4c(cc3-n3c(C(F)(F)F)nc5cc(C(=O)O)ccc53)C(C)(C)CCC4(C)C)cc1)c1c(C)cc(C)n1[B-]2(F)F
527 | Active | 530 | 461 | 0.237 | 0.224 | 464 |  | 0.629 | 6.7 10^3L/mol | 8.4 10^3L/mol | CC1(C)CCC(C)(C)c2cc(-n3c(C(F)(F)F)nc4cc(C(=O)O)ccc43)c(OCCOCCNc3ccc([N+](=O)[O-])c4nonc34)cc21

From ChEMBL document CHEMBL4706774, “Creation of Fluorescent RXR Antagonists Based on CBTF-EE and Application to a Fluorescence Polarization Binding Assay” (ACS Med Chem Lett, 2021)
